This note sets out measurements from ChEMBL document CHEMBL3352115, “Discovery of APD334: Design of a Clinical Stage Functional Antagonist of the Sphingosine-1-phosphate-1 Receptor” (ACS Med Chem Lett, 2014).

Usually EC50 stands for the concentration at which the effect is half-maximal. One may read the Emax as the maximal effect, on the per cent scale that the assay sets. The half-life is the time needed for the level to fall by half in the phase considered. A low value points to rapid decline.

Data set [1] deals with T1, Sphingosine 1-phosphate receptor 1 (Homo sapiens, UniProt P21453). The data set is described as follows: Agonist activity at human S1P1 receptor assessed as cAMP accumulation by HTRF assay. Format: functional. An outline of the steps: (§1)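 HTRF cyclase (cAMP) functional assay at S1P1 of each species; EC50 taken as mean of three or more replicates; efficacy given as % agonism relative to S1P.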

In data set [2] the target is T1, Sphingosine 1-phosphate receptor 1. The data set is described as follows: Agonist activity at human S1P1 receptor assessed as cAMP accumulation by HTRF assay relative to S1P. The class given is functional. In outline: as §1
A general note: Changes in cAMP serve as a functional read-out for many G protein-coupled receptors.

Data set [3] in a line: Half life in rat liver microsomes. The class given is ADME. In outline:
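Stability on incubation with liver microsomes of each species; half-life reported.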

A short description of data set [4]: Activation of Inward rectifier potassium channel in human atrial myocytes. Format: cell-based. Particulars: Cardiac atrium. An outline of the steps: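 In vitro activation of the inward-rectifying potassium channel (IKACh) in human atrial myocytes, run alongside S1P as reference agonist; potency expressed as EC50.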
In the next data set the test system is Mus musculus. Nature of the data set: Reduction in disease severity in C57Bl/6 mouse experimental autoimmune encephalomyelitis model of multiple sclerosis at 1 mg/kg dosed once daily beginning on day 18 and continued to day 37. More on the design: dose 1 mg/kg. The class given is functional, organism-based. In outline:
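Female C57Bl/6 mice with MOG35–55-induced EAE; once-daily treatment started day 18 after severe disease onset and continued to day 37; vehicle 0.5% methylcellulose; clinical scoring.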

The subject of data set [5] is Rattus norvegicus. Nature of the data set: Reduction in ankle diameter in Lewis rat collagen-induced arthritis model at 1 mg/kg, po qd measured on day 17 (reference value: +/- inches). Format: functional. An outline of the steps: (§2)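 Female Lewis rats with collagen-induced arthritis, prophylactic daily oral dosing; ankle diameter (inches) and body weight recorded at day 17 end point; mean ± SEM.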

Data set [6] concerns Rattus norvegicus. The data set is described as follows: Induction of body weight regain in Lewis rat collagen-induced arthritis model at 1 mg/kg, po qd measured on day 17 (reference value: 160.3 +/- 2.3 g). Format: functional.
In data set [7] the test system is Rattus norvegicus. Nature of the data set: Reduction in ankle diameter in Lewis rat collagen-induced arthritis model at 0.075 mg/kg, po qd measured on day 17 (reference value: +/- inches). Format: functional. In outline: as §2
The subject of data set [8] is Rattus norvegicus. Nature of the data set: Induction of body weight regain in Lewis rat collagen-induced arthritis model at 0.075 mg/kg, po qd measured on day 17 (reference value: 160.3 +/- 2.3 g). Format: functional.

The source made the active and inactive calls.

T1 sequence (P21453 whole entry): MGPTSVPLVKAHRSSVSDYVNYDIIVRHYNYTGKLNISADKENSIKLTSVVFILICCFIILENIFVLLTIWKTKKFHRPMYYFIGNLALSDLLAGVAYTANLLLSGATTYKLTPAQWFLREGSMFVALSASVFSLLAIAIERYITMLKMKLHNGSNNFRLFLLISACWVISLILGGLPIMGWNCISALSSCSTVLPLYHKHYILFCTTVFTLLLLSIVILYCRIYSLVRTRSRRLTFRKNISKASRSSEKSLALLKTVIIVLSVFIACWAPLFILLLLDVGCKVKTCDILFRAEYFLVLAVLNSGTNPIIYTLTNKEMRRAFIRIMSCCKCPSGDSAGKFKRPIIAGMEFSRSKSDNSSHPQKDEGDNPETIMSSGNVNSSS

`O=C(O)C[C@@H]1CCc2c1[nH]c1ccc(OCc3ccc(C4CCCC4)c(C(F)(F)F)c3)cc21`: the 50% effective concentration (EC50) in data set [1] was 0.09 nM. Moreover, the Emax in [2] came out at 103%. The compound further came in with a half-life in data set [3] of 9 min.
For the compound `O=C(O)CC1CCc2c1[nH]c1ccc(OCc3ccc(C4CC4)c(C(F)(F)F)c3)cc21` (racemic), the concentration for a half-maximal effect (EC50) in [1] worked out at 3.68 nM. In data set [2], the Emax is 118%.
Take `CCCCCCCCCCCCC/C=C/[C@@H](O)[C@@H](N)COP(=O)(O)O`: the half-maximal effective concentration (EC50) is 2.1 nM in data set [4] and 0.062 nM in [1].
Turning to `N#Cc1cc(COc2ccc3[nH]c4c(c3c2)CCC4CC(=O)O)cc(OC(F)(F)F)c1` (racemic), in [2], the maximal response (Emax) was determined as 90%.
`CCCCCCCCc1ccc(CCC(N)(CO)CO)cc1` [FINGOLIMOD]: the result in the data set on Mus musculus was Active. Further, the Activity in the data set on Rattus norvegicus [5] is reported as 0.2694 inches; in the data set on Rattus norvegicus [6], 181.9 g.
Consider `O=C(O)CC1CCc2c1[nH]c1ccc(OCc3ccc(Cl)c(C(F)(F)F)c3)cc21` (racemic), for which, in data set [1], the EC50 is 159 nM. For the same compound, the maximal effect (Emax) in data set [2] amounted to 117%.
Taken in the same sequence, the figures for `N#Cc1cc(COc2ccc3[nH]c4c(c3c2)CCC4CC(=O)O)ccc1OC(F)(F)F` (racemic) were 1.7 nM and 109%.
Taken in the same sequence, the figures for `CC(C)(C)Cc1ccc(COc2ccc3[nH]c4c(c3c2)CCC4CC(=O)O)cc1C(F)(F)F` (racemic) were 55.8 nM and 112%.
Taken in the same sequence, the figures for `O=C(O)CC1CCc2c1[nH]c1ccc(OCc3ccc(C4CCC4)c(C(F)(F)F)c3)cc21` (racemic) were 0.45 nM and 109%.
As to `O=C(O)CC1CCc2c1[nH]c1ccc(OCc3ccc(C4CCCCC4)c(C(F)(F)F)c3)cc21` (racemic), in [1], the EC50 came to 0.077 nM. In addition, the Emax in [2] amounted to 96%.
In the same order, the values of `O=C(O)CC1CCc2c1[nH]c1ccc(OCc3ccc(CC4CCCCC4)c(C(F)(F)F)c3)cc21` (racemic) are 4.58 nM and 111%.
Taken in the same sequence, the figures for `CC(C)Cc1ccc(COc2ccc3[nH]c4c(c3c2)CCC4CC(=O)O)cc1C(F)(F)F` (racemic) were 0.44 nM and 103%.
Taken in the same sequence, the figures for `CCCc1ccc(COc2ccc3[nH]c4c(c3c2)CCC4CC(=O)O)cc1C(F)(F)F` (racemic) were 0.49 nM and 107%.
On to `O=C(O)CC1CCc2c1[nH]c1ccc(OCc3ccc(C4CCCC4)c(C(F)(F)F)c3)cc21` (racemic), for which, in data set [1], the concentration giving a half-maximal response (EC50) is 0.073 nM. Besides, the maximal response (Emax) in [2] is 104%.
In the case of `CN(Cc1cnc2nc(N)nc(N)c2n1)c1ccc(C(=O)N[C@@H](CCC(=O)O)C(=O)O)cc1` [METHOTREXATE], the figures for the Activity in the data set with Rattus norvegicus [7] and in the data set on Rattus norvegicus [8] were 0.2795 inches and 181.7 g, respectively.
For `COc1ccc(COc2ccc3[nH]c4c(c3c2)CCC4CC(=O)O)cc1C#N` (racemic), the EC50 in data set [1] came out at 120 nM. Also, the maximal effect (Emax) in [2] worked out at 136%.
As for `O=C(O)CC1CCc2c1[nH]c1ccc(OCc3cc(C(F)(F)F)cc(C(F)(F)F)c3)cc21` (racemic), the Emax in data set [2] stood at 98%.
Take `N#Cc1cc(COc2ccc3[nH]c4c(c3c2)CCC4CC(=O)O)ccc1C1CCCCC1` (racemic): in data set [1], the EC50 stood at 0.087 nM. In addition, the maximum response (Emax) in data set [2] was found to be 98%.
As for `N#Cc1ccc(COc2ccc3[nH]c4c(c3c2)CCC4CC(=O)O)cc1C(F)(F)F` (racemic), the EC50 in [1] is 141 nM. In addition, in data set [2], the maximum response (Emax) came to 104%.
